53 compounds from ChEMBL document CHEMBL1122020, “Synthesis and enzymic activity of various substituted pyrazolo[1,5-a]-1,3,5-triazines as adenosine cyclic 3',5'-phosphate phosphodiesterase inhibitors” (J Med Chem, 1982) can be followed below.

SMILES strings stand for the structures.

What is called Km is the concentration of substrate that gives half-maximal velocity. In general, Ki refers to the dissociation constant of the complex between target and ligand, obtained from inhibition or displacement.

Assay [1] addresses T1, Phosphodiesterase 4 (Homo sapiens) (UniProt P27815+Q08499+Q07343+Q08493). Put plainly: Inhibitory activity towards cAMP phosphodiesterase isolated from bovine heart. Format: protein assay. Set-up: unit not given here. The note with it: Bos taurus; target entry is the homologue from another species. The gist of the method: (§1)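 PDE prepared as previously described. Each 0.5 mL reaction held 25 µmol Tris-HCl (pH 7.5), 5 µmol MgCl2, 10-75 µg enzyme protein, 350 pmol [8-3H]cAMP (850 cpm/pmol), and at least seven inhibitor concentrations (0.5 µM to 5 mM). 5'-AMP formed was measured at three or more time points (3-12 min) to confirm linear rates. I50 was read graphically from % inhibition versus log inhibitor concentration.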

Assay [2] is filed under the species Bos taurus. Description: (§2) Inhibition of bovine brain cAMP Phosphodiesterase. Further details: unit not given here. The gist of the method:
as §1

Assay [3] has as its target T1, Phosphodiesterase 4 (Homo sapiens). Description: Inhibitory activity towards cAMP phosphodiesterase isolated from rabbit lung. The note with it: Oryctolagus cuniculus; target entry is the homologue from another species. Set-up: unit not given here. The format is protein assay. The gist of the method: as §1
Assay [4] has the same target. Put plainly: Inhibitory activity towards cAMP Phosphodiesterase isolated from rabbit heart. The format is protein assay. Set-up: reference not given here. The note with it: Oryctolagus cuniculus; target entry is the homologue from another species.
Assay [5] shares this target. Described as §2. The note with it: Bos taurus; target entry is the homologue from another species. In outline:
as §1

Assay [6] is filed under the species Bos taurus.
The species named for assay [7] is Oryctolagus cuniculus.
The species entered for assay [8] is Bos taurus. This is another data set of the same source.
The nature of assay [9]: Inhibition of bovine heart cAMP Phosphodiesterase. Further details: species or system Bos taurus. In outline: (§3)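 Enzymes prepared as previously described (beef heart, 14 units/mg; rabbit lung, 70 units/mg). The 0.5 mL reaction held 25 µmol Tris-HCl pH 7.5, 5 µmol MgCl2, 10-75 µg enzyme protein, 350 pmol [8-3H]cAMP (850 cpm/pmol), and at least seven inhibitor concentrations (0.5 µM to 5 mM). 5'-AMP was measured at three or more time points (3-12 min) to confirm linear rates. I50 was read graphically from % inhibition vs log concentration.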

Assay [10] is described as follows: Inhibition of rabbit lung cAMP Phosphodiesterase. The note with it: read-out: I50. Set-up: species or system Oryctolagus cuniculus. In outline: as §3

For `CCN(CC)c1ncnc2cc(-c3ccccc3)nn12`, the figures for the Activity in [1], in assay [2] and in assay [3] were 57, 146 and 143, respectively.
The corresponding values for `CCc1ncn2nc(-c3ccccc3)cc2n1` are 0.5, 97 and 14.
Take `CSc1nc(SC)n2ncc(Br)c2n1`: the Activity in assay [4] was found to be 1.5; in assay [3] it was 5.
As for `Cc1ncn2nc(-c3ccccc3)cc2n1`, the Activity stood at 3 in [1], 49 in assay [2] and 25 in assay [3].
Take `CCc1nc(C)n2nccc2n1`: the Activity in [1] worked out at 0.5; in assay [3], 2.4.
In the same order, the values of `CCc1nc(C)nc2cc(-c3ccccc3)nn12` are 4 and 21.
`CCc1nc(C)nc2c(-c3ccccc3)cnn12`: the Activity in [1] is 10; in assay [2] it was 39; in assay [3], 27.
The corresponding values for `CCc1nc(CC)n2nc(-c3ccccc3)cc2n1` are 7, 12 and 20.
With `CCc1nc(C)nc2ccnn12`, the Activity in assay [1] is 0.7; in assay [3] it was 1.1.
The corresponding values for `CCc1nc(CC)n2nc(-c3ccc(OC)cc3)cc2n1` are 8 and 14.
Turning to `CCCCNc1nc(C)nc2cc(-c3ccccc3)nn12`, the Activity worked out at 1.7 in assay [1] and 11 in [3].
Regarding `CSc1nc(OC(C)C)n2ncc(Br)c2n1`, the results for the Activity in assay [4] and in [3] were 4 and 1.5, respectively.
On to `CCCCNc1nc(SC)nc2c(Br)cnn12`, for which the results for the Activity in [5], in assay [4] and in [3] were 18, 12.5 and 160, respectively.
As for `CCc1nc(CC)n2nc(-c3ccccc3)c(Br)c2n1`, the Activity in [1] worked out at 2; in [3], 9.
Regarding `Nc1ncnc2c1ncn2[C@@H]1O[C@@H]2COP(=O)(O)O[C@H]2[C@H]1O`, the Km in assay [6] was determined as 1.3 µM; in assay [7], 0.56 µM; in assay [8], 0.63 µM.
`Cc1cccc(-c2cnn3c(C)nc(C)nc23)c1`: the Activity in assay [1] came to 2; in assay [3], 14.
On to `CCc1nc(C)nc2c(-c3cccc(C)c3)cnn12`, for which the Activity in assay [1] was determined as 5.
For `Cn1c(=O)c2nc[nH]c2n(C)c1=O` [THEOPHYLLINE], in [9], the Ki turned out to be 77 µM. The results for the IC50 in assay [9] (read-out: I50) and in assay [10] were 90 µM and 210 µM, respectively.
Consider `CCCc1nc(C)nc2c(Br)c(-c3ccccc3)nn12`, for which the results for the Activity in [1] and in assay [3] were 2 and 8, respectively.
In the same order, the values of `CCN(CC)c1ncnc2c(Br)c(-c3ccccc3)nn12` are 40 and 185.
In the same order, the values of `CCc1nc(C)nc2c(Cl)cnn12` are 0.8 and 1.8.
In the same order, the values of `CCc1nc(C)nc2cc(-c3ccc(OC)cc3)nn12` are 3 and 16.
In the case of `CCc1nc(C)nc2c(C#N)cnn12`, the Activity in [1] is 1.7; in [3] it was 1.2.
`CCCc1nc(C)nc2cc(-c3ccccc3)nn12`: the Activity in assay [1] is 11; in [3] it was 10.
With `CCSc1nc(SC)nc2ccnn12`, the Activity in assay [4] was 3.2; in [3] it was 8.
Consider `Cc1nc(C)n2ncc(-c3ccccc3)c2n1`, for which the Activity in assay [1] amounted to 3; in assay [2], 40; in assay [3] it was 25.
As to `CCOC(=O)c1cnn2c(CC)nc(C)nc12`, the Activity in assay [1] turned out to be 1.2; in assay [3], 0.7.
As for `CCNc1nc(SC)nc2c(Br)cnn12`, the Activity in assay [5] came out at 17; in [4] it was 8; in [3] it was 40.
Take `CCSc1nc(SC)nc2c(Br)cnn12`: the Activity stood at 2.6 in assay [4] and 13 in assay [3].
In the same order, the values of `CSc1nc(C)n2nccc2n1` are 0 and 1.6.
Turning to `CCN(CC)c1nc(SC)nc2ccnn12`, the figures for the Activity in assay [5], in assay [4] and in assay [3] were 12, 12.2 and 19, respectively.
As to `CCN(CC)c1nc(SC)nc2c(Br)cnn12`, the results for the Activity in assay [4] and in [3] were 6.2 and 26, respectively.
`CCc1nc(C)nc2c(Br)c(-c3ccccc3)nn12`: the results for the Activity in [1] and in assay [3] were 7 and 14, respectively.
The corresponding values for `CCc1nc(C)n2nc(-c3ccccc3)cc2n1` are 2.7 and 12.
The corresponding values for `CCCCNc1ncnc2cc(-c3ccccc3)nn12` are 2.5 and 13.5.
The corresponding values for `Cc1nc(C)n2nccc2n1` are 0.9 and 1.
For the compound `CSc1nc(S)n2ncc(Br)c2n1`, the Activity in assay [4] came to 0.68; in [3], 1.
The corresponding values for `CCCNc1nc(SC)nc2c(Br)cnn12` are 6.9 and 67.
For the compound `Cc1cccc(-c2cnn3cnc(C)nc23)c1`, the Activity in [1] came to 0.4; in assay [3] it was 1.5.
In the case of `CCCOc1nc(SC)nc2c(Br)cnn12`, the Activity is 0.7 in [4] and 2.7 in assay [3].
In the case of `CCCNc1ncnc2cc(-c3ccccc3)nn12`, the Activity in assay [1] amounted to 3.8; in assay [3] it was 26.
In the same order, the values of `c1ccc(-c2cc3ncnc(N4CCCCC4)n3n2)cc1` are 11 and 29.
As for `Cc1nc(-c2ccccc2)n2nc(-c3ccccc3)cc2n1`, in [3], the Activity stood at 10.
As for `Cc1nc(O)n2nc(-c3ccccc3)cc2n1`, the figures for the Activity in [1], in assay [2] and in [3] were 0.5, 4.7 and 1.9, respectively.
For the compound `Cc1ncn2nc(-c3ccccc3)c(Br)c2n1`, the Activity in assay [1] is 0.9; in assay [3], 1.8.
As for `CCc1nc(C)nc2c(Br)cnn12`, the Activity in assay [1] was found to be 1; in assay [3], 2.5.
Consider `CCCNc1nc(SC)nc2ccnn12`, for which the Activity was determined as 5.8 in [4] and 12 in assay [3].
In the same order, the values of `CSc1ncnc2cc(-c3ccccc3)nn12` are 7.3 and 11.
In the same order, the values of `COc1nc(SC)nc2c(Br)cnn12` are 3.2 and 9.
In the same order, the values of `COc1nc(SC)nc2ccnn12` are 0.5 and 0.6.
With `Cc1nc(C)n2nc(-c3ccccc3)c(Br)c2n1`, the Activity in assay [1] came out at 3; in [3], 40.
As for `Cc1nc(C)n2nc(-c3ccccc3)cc2n1`, the values for the Activity in assay [1], in assay [2] and in assay [3] were 3.5, 19 and 22, respectively.
The corresponding values for `CCc1nc(CC)n2nc(-c3ccccc3C)cc2n1` are 16, 42 and 15.
